Experimental findings from ChEMBL document CHEMBL1131637, “Novel and selective 5-HT2C/2B receptor antagonists as potential anxiolytic agents: synthesis, quantitative structure-activity relationships, and molecular modeling of substituted 1-(3-pyridylcarbamoyl)indolines” (J Med Chem, 1998) are described below.

The test system of assay [1] is Rattus norvegicus. The assay can be described thus: Percentage change punished lever presses from mean score on 6-8 rats(P<0.001) at 2 mg/kg po1h pretest. It is filed as functional.
Assay [2] has as its system Rattus norvegicus. Kind of assay: Percentage change unpunished lever presses from mean score on 6-8 rats at 1 mg/kg po1h pretest. The assay is classed as functional.
For assay [3], the system named is Rattus norvegicus. The assay can be described thus: Percentage change unpunished lever presses from mean score on 6-8 rats at 20 mg/kg po1h pretest. The assay is classed as functional.
The subject of assay [4] is Rattus norvegicus. Kind of assay: Percentage change punished lever presses from mean score on 6-8 rats(P<0.001) at 0.5 mg/kg po1h pretest. It is filed as functional.
In assay [5] the test system is Rattus norvegicus. The assay can be described thus: Percentage change unpunished lever presses from mean score on 6-8 rats at 0.2 mg/kg po1h pretest. It is filed as functional.
The subject of assay [6] is Rattus norvegicus. Kind of assay: Percentage change unpunished lever presses from mean score on 6-8 rats(P<0.05) at 0.1 mg/kg po1h pretest. It is filed as functional.
Assay [7] concerns Rattus norvegicus. The assay can be described thus: Percentage change punished lever presses from mean score on 6-8 rats(P<0.001) at 1 mg/kg po1h pretest. It is filed as functional.
The test system of assay [8] is Rattus norvegicus. Kind of assay: Percentage change punished lever presses from mean score on 6-8 rats(P<0.001) at 20 mg/kg po1h pretest. The assay is classed as functional.
The species entered for assay [9] is Rattus norvegicus. Kind of assay: The dose required to reverse […]- induced hypolocomotion in rat by 50 %. As to conditions: ip, 0.5 h, read-out: ID50 (the source's name). The assay is classed as functional.
Assay [10] relates to Rattus norvegicus. Kind of assay: Percentage change unpunished lever presses from mean score on 6-8 rats at 0.5 mg/kg po1h pretest. The assay is classed as functional.
The target in assay [11] is T1, 5-hydroxytryptamine receptor 2C (Homo sapiens, UniProt P28335).
T1 sequence (P28335 whole entry): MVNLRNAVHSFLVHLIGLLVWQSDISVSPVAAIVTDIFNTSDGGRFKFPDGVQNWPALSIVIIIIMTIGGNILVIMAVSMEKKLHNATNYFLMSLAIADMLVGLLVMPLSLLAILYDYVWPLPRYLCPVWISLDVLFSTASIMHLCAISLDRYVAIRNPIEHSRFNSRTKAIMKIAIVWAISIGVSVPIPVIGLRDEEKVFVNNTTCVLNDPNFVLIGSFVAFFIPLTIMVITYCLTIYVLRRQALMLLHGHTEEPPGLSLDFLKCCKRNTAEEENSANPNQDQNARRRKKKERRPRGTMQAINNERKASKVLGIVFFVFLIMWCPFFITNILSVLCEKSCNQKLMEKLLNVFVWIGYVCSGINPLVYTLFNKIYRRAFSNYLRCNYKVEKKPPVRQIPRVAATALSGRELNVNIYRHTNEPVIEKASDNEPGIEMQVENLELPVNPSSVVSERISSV
Kind of assay: Binding affinity towards cloned human 5-hydroxytryptamine 2C receptor expressed in HEK 293 cells using [3H]mesulergine as radioligand. It is filed as cell-based, HEK293.

Assay [12] deals with Rattus norvegicus. Kind of assay: Percentage change unpunished lever presses from mean score on 6-8 rats at 2 mg/kg po1h pretest. The assay is classed as functional.
Assay [13] has as its target 5-hydroxytryptamine receptor 2A (Homo sapiens, UniProt P28223). Kind of assay: Binding affinity towards human 5-hydroxytryptamine 2A receptor expressed in HEK 293 cells using [3H]ketanserin as radioligand. The assay is classed as cell-based, HEK293. The essentials: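 Radioligand binding on human cloned receptors stably expressed in HEK 293 cells; 5-HT2A labelled with [3H]ketanserin, 5-HT2B with [3H]-5-HT. Values are means of at least two determinations, each within 0.2 log unit of the mean.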

Assay [14] deals with Rattus norvegicus. The assay can be described thus: Percentage change unpunished lever presses from mean score on 6-8 rats at 10 mg/kg po1h pretest. It is filed as functional.
The subject of assay [15] is Rattus norvegicus. The assay can be described thus: Percentage change unpunished lever presses from mean score on 6-8 rats(P<0.01) at 5 mg/kg po1h pretest.
The test system of assay [16] is Rattus norvegicus. Kind of assay: Percentage change punished lever presses from mean score on 6-8 rats(P<0.001) at 5 mg/kg po1h pretest. The assay is classed as functional.
Assay [17] has as its system Rattus norvegicus. Kind of assay: Percentage change punished lever presses from mean score on 6-8 rats(P<0.001) at 0.2 mg/kg po1h pretest. It is filed as functional.
For assay [18], the system named is Rattus norvegicus. Kind of assay: Percentage change punished lever presses from mean score on 6-8 rats(P<0.001) at 10 mg/kg po1h pretest. It is filed as functional.
Assay [19] has as its system Rattus norvegicus. Kind of assay: Percentage change unpunished lever presses from mean score on 6-8 ratsP<0.01) at 1 mg/kg po1h pretest. It is filed as functional.
Assay [20] deals with Rattus norvegicus. The assay can be described thus: Percentage change unpunished lever presses from mean score on 6-8 rats at 5 mg/kg po1h pretest. It is filed as functional.
The test system of assay [21] is Rattus norvegicus. Kind of assay: Percentage change unpunished lever presses from mean score on 6-8 ratsP<0.05)at 2 mg/kg po1h pretest. The assay is classed as functional.
Assay [22] has as its system Rattus norvegicus. The assay can be described thus: Percentage change punished lever presses from mean score on 6-8 rats(P<0.01) at 5 mg/kg po1h pretest. The assay is classed as functional.
The test system of assay [23] is Rattus norvegicus. Kind of assay: Percentage change punished lever presses from mean score on 6-8 rats at 0.5 mg/kg po1h pretest. It is filed as functional.
For assay [24], the system named is Rattus norvegicus. The assay can be described thus: Percentage change punished lever presses from mean score on 6-8 rats at 0.2 mg/kg po1h pretest. It is filed as functional.
For assay [25], the system named is Rattus norvegicus. Kind of assay: Percentage change unpunished lever presses from mean score on 6-8 rats(P<0.05) at 2 mg/kg po1h pretest. The assay is classed as functional.
Assay [26] relates to Rattus norvegicus. The assay can be described thus: Percentage change punished lever presses from mean score on 6-8 ratsP<0.001) at 20 mg/kg po1h pretest. The assay is classed as functional.
Assay [27] deals with Rattus norvegicus. The assay can be described thus: Percentage change punished lever presses from mean score on 6-8 ratsP<0.001) at 10 mg/kg po1h pretest. The assay is classed as functional.
Assay [28] deals with Rattus norvegicus. Kind of assay: Percentage change punished lever presses from mean score on 6-8 ratsP<0.001) at 2 mg/kg po1h pretest. It is filed as functional.
In assay [29] the test system is Rattus norvegicus. Kind of assay: Percentage change unpunished lever presses from mean score on 6-8 rats(P<0.01) at 20 mg/kg po1h pretest. It is filed as functional.
Assay [30] relates to Rattus norvegicus. Kind of assay: Percentage change punished lever presses from mean score on 6-8 ratsP<0.001) at 5 mg/kg po1h pretest. It is filed as functional.
For assay [31], the system named is Rattus norvegicus. Kind of assay: Percentage change punished lever presses from mean score on 6-8 rats at 5 mg/kg po1h pretest. The assay is classed as functional. The essentials:
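Geller–Seifter conflict test in trained rats, groups of 6–8, oral dosing. Lever pressing for food reward on a multiple schedule: five 3-min VI30 components alternating with five 3-min light-signalled FR5 components, where reward came with footshock (15 ms pulses at 200 ms intervals for 1 s). Punished presses compared with each of 2 preceding vehicle-treated test days by two-way ANOVA of square-root-transformed data.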

Sequence of 5-hydroxytryptamine receptor 2A (P28223 whole entry): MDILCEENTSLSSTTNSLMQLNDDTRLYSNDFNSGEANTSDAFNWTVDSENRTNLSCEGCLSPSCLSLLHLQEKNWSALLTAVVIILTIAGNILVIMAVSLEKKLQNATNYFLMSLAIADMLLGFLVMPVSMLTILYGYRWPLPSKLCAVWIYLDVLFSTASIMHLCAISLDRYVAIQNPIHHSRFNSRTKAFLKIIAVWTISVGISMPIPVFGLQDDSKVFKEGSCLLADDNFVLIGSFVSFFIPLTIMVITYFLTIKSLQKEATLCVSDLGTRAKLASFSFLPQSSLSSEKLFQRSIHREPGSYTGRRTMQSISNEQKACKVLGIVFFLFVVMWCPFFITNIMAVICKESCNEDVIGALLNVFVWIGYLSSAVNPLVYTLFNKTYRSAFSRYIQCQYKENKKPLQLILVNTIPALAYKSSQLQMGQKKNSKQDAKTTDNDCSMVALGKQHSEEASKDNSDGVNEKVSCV

With `COc1cc2c(cc1C(F)(F)F)N(C(=O)Nc1cccnc1)CC2`, the Change with Rattus norvegicus [1] is 34%; with Rattus norvegicus [2] it was -2%; in the assay with Rattus norvegicus [3], -1%; in the assay on Rattus norvegicus [4], 36%; with Rattus norvegicus [5], 2%; in the assay with Rattus norvegicus [6], 8%. Further, the Change with Rattus norvegicus [7] was found to be 28%; in the assay with Rattus norvegicus [8], 62%; in the assay with Rattus norvegicus [10] it was 2%; in the assay on Rattus norvegicus [12], 3%; in the assay on Rattus norvegicus [14] it was 0%; in the assay on Rattus norvegicus [15], 8%. In addition, the Change in the assay with Rattus norvegicus [16] turned out to be 37%; in the assay with Rattus norvegicus [17], 26%; with Rattus norvegicus [18], 63%. In addition, in the assay filed under Rattus norvegicus [9], the ED50 turned out to be 0.8 mg/kg. The Ki was 10 nM in [11] and 1000 nM in assay [13].

Turning to `CSc1cc2c(cc1C(F)(F)F)N(C(=O)Nc1cccnc1)CC2`, the Change is reported as 36% in the assay with Rattus norvegicus [1]; 10% in the assay on Rattus norvegicus [19]; 0% in the assay on Rattus norvegicus [3]; 2% with Rattus norvegicus [20]; 4% with Rattus norvegicus [21]; 30% in the assay on Rattus norvegicus [7]. Also, the Change in the assay with Rattus norvegicus [22] is 38%; with Rattus norvegicus [23], 6%; with Rattus norvegicus [8], 76%; in the assay on Rattus norvegicus [10] it was 3%; with Rattus norvegicus [14], -2%; in the assay on Rattus norvegicus [18], 46%. Further, in the assay filed under Rattus norvegicus [9], the ED50 amounted to 1.2 mg/kg.

For `CCOc1cc2c(cc1C(F)(F)F)N(C(=O)Nc1cccnc1)CC2`, the Change with Rattus norvegicus [1] was 24%; in the assay with Rattus norvegicus [2], 4%; with Rattus norvegicus [4], 31%; in the assay with Rattus norvegicus [20] it was 0%; in the assay on Rattus norvegicus [5], 3%; with Rattus norvegicus [7], 33%. Besides, the Change in the assay on Rattus norvegicus [10] came out at 3%; in the assay on Rattus norvegicus [24] it was 5%; with Rattus norvegicus [12], 1%; with Rattus norvegicus [16], 31%. Besides, the ED50 in the assay listed under Rattus norvegicus [9] is 1 mg/kg. Also, the inhibition constant Ki in assay [11] was 6.31 nM; in assay [13], 1580 nM.

With `CSc1cc2c(cc1Br)N(C(=O)Nc1cccnc1)CC2`, the Change in the assay with Rattus norvegicus [25] is recorded as 5%; in the assay with Rattus norvegicus [26] it was 53%; in the assay on Rattus norvegicus [2] it was 2%; with Rattus norvegicus [20], 4%; in the assay with Rattus norvegicus [27], 38%; in the assay with Rattus norvegicus [7] it was 24%. Also, the Change was 0% with Rattus norvegicus [23]; 0% in the assay with Rattus norvegicus [10]; 29% in the assay with Rattus norvegicus [28]; 6% with Rattus norvegicus [29]; 28% in the assay on Rattus norvegicus [30]; 3% with Rattus norvegicus [14]. Besides, in the assay listed under Rattus norvegicus [9], the ED50 was 3 mg/kg. Also, the Ki in assay [11] was 2 nM; in assay [13], 501 nM.

On to `CN1C(=O)CN=C(c2ccccc2)c2cc(Cl)ccc21` [DIAZEPAM], for which the Change was -19% in the assay with Rattus norvegicus [20] and 70% with Rattus norvegicus [31].

By Ki is commonly meant the dissociation constant of the complex between target and ligand, obtained from inhibition or displacement. Read a low Ki as a stronger hold on the target.
